Active and inactive are the calls of the source. The rule behind the calls is not given here.

In ChEMBL document CHEMBL4354804, “Discovery of a New Isoxazole-3-hydroxamate-Based Histone Deacetylase 6 Inhibitor SS-208 with Antitumor Activity in Syngeneic Melanoma Mouse Models” (J Med Chem, 2019) one finds inhibition, Activity and half-life data, which are given here for one compound.

Data set [1] has as its target T1, Protein deacetylase HDAC6 (Mus musculus) (UniProt Q9Z2V5).
T1 sequence (whole entry): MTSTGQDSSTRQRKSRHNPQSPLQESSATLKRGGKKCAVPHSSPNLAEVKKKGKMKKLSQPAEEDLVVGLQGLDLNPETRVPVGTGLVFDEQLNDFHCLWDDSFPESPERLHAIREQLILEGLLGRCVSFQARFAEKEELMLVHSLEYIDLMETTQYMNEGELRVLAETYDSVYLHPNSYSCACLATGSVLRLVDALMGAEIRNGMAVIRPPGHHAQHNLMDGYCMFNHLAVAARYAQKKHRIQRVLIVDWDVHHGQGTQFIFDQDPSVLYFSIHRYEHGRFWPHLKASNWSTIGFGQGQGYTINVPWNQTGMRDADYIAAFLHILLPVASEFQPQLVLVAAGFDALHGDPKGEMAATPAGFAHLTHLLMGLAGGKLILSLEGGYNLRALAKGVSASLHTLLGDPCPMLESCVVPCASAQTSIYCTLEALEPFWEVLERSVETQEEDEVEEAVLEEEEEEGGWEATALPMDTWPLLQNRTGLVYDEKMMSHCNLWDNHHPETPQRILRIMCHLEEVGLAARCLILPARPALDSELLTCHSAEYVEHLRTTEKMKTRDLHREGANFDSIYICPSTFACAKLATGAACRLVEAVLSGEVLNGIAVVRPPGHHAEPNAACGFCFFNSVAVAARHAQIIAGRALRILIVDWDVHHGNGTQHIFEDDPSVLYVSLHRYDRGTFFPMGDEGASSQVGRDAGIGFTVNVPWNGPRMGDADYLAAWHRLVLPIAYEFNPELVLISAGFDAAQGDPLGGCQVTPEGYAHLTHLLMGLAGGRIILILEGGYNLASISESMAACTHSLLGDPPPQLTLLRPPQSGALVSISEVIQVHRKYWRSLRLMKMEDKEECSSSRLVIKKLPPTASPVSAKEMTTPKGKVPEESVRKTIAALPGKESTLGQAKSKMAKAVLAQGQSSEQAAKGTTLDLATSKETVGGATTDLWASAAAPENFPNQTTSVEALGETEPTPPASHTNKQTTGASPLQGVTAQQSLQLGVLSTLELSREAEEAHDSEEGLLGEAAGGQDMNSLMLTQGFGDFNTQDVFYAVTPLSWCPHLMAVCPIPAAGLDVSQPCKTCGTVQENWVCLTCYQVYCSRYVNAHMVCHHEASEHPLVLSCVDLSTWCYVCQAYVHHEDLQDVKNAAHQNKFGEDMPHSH
In words: Inhibition of HDAC6 in mouse SM1 cells assessed as effect on acetylated histone H3 level at 5 uM after 24 hrs by Western blot analysis. Type of data set: cell-based. In general terms: Immunoblotting shows a protein as a band on a membrane.

The nature of data set [2]: Mutagenicity in Salmonella typhimurium TA98 assessed as induction of >= 2 fold increase in revertant colonies at 1.5 to 1000 ug/well in presence of S9 fraction by Ames test. Particulars: salmonella enterica subsp. enterica serovar typhimurium. Type of data set: toxicity, subcellular. The essentials:
(§1)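 Ames test with S. typhimurium TA98 and TA1537, with and without S9 mix. A positive call required a ≥ 2-fold (TA98) or ≥ 3-fold (TA1537) rise in mean revertant colonies over the concurrent negative/solvent control.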
(In general: The Ames test uses bacterial strains that need an amino acid and regain growth without it when mutated back.)

A short description of data set [3]: Mutagenicity in Salmonella typhimurium TA1537 assessed as induction of >= 3 fold increase in revertant colonies at 1.5 to 1000 ug/well in absence of S9 fraction by Ames test. It is filed as toxicity. The following applies: salmonella enterica subsp. enterica serovar typhimurium. The essentials: as §1
The nature of data set [4]: Mutagenicity in Salmonella typhimurium TA1537 assessed as induction of >= 3 fold increase in revertant colonies at 1.5 to 1000 ug/well in presence of S9 fraction by Ames test. Particulars: salmonella enterica subsp. enterica serovar typhimurium. It is filed as toxicity, subcellular. The essentials: as §1
A short description of data set [5]: Half life in mouse hepatocytes. It is filed as ADME, cell-based, Hepatocyte. The method, boiled down: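 Half-life in minutes measured in mouse and human hepatocytes.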
In data set [6] the target is T1, Protein deacetylase HDAC6 (Mus musculus). In words: Inhibition of HDAC6 in mouse SM1 cells assessed as increase in acetylated alpha-tubulin level at 5 to 10 uM after 24 hrs by Western blot analysis. It is filed as cell-based.
Data set [7] addresses Histone deacetylase (Mus musculus) (UniProt Q8VH37+Q9Z2V6+Q9Z2V5+O09106+Q8C2B3+P70288+O88895+Q91WA3+Q99N13+Q6NZM9+Q6P3E7). The data set is described as follows: Inhibition of HDAC in mouse SM1 cells at 0.1 to 25 uM measured after 1 hr by HDAC-Glo 1/2 luminescent assay. Type of data set: cell-based. The method, boiled down: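 Cells plated at 10,000 per well overnight, then after 24 h treated with compound for 1 h at 37 °C, 5% CO2. HDAC-Glo I/II developer mixed with substrate and added to wells; luminescence read every 2 min for 1 h 15 min.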

The subject of data set [8] is Mus musculus. In words: Antitumor immunity against mouse SM1 cells implanted in flank of immunocompetent C57BL/6 mouse assessed as infiltration of intratumoral CD4+ cells at 25 mg/kg, ip administered 1 week post-implantation by flow cytometry. Type of data set: functional, organism-based. For orientation: A flow cytometer gives signals particle by particle.
A further data set relates to 5637. In words: Induction of cell death in human 5637 cells at 0.1 to 25 uM. It is filed as cell-based. Particulars: human, 5637, 25 µM.
In data set [9] the test system is Mus musculus. In words: Antitumor immunity against mouse SM1 cells implanted in flank of immunocompetent C57BL/6 mouse assessed as increase in antitumor M1 macrophages at 25 mg/kg, ip administered 1 week post-implantation by flow cytometry. It is filed as functional, organism-based.

As a reminder, the half-life is the time in which the quantity being followed falls by half. Low readings indicate fast loss, high ones slow loss. Consider `O=C(NCCc1cc(C(=O)NO)no1)c1ccc(Cl)c(Cl)c1`, for which the inhibition entry in data set [1] was “inactive”. Further, the Activity result (in data set [2]; in [3]; in data set [4]; with 5637) was “Non-Toxic” each time. Also, the half-life in data set [5] worked out at 22 min. For the same compound, the inhibition entry in [6] and in data set [7] was “Active” each time. Also, in the data set on Mus musculus [8], the outcome was inactive. The result in the data set with Mus musculus [9] was Active.
